Results: ChEMBL document CHEMBL2010680, “Short cyclic peptides derived from the C-terminal sequence of α1-antitrypsin exhibit significant anti-HIV-1 activity” (Bioorg Med Chem Lett, 2012)
Peptide text beside a SMILES is read from it.

How the values were obtained:
[1] = test system: Human immunodeficiency virus 1; assay: Antiviral activity against Human immunodeficiency virus 1 3B infected in human MT2 cells assessed as inhibition of viral replication after 4 days by ELISA; type: functional, organism-based; details: MT2, 96 h
Method in brief: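 Read-out is HIV-1 gag p24 antigen in culture supernatants, measured by ELISA and collected on the fourth day post-infection.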

[2] = Inhibition of Human immunodeficiency virus 1 3B envelope glycoprotein-mediated cell-cell fusion of infected H9 cells to human MT2 cells measured 2 hrs after wash out by fluorescence analysis; type: cell-based; details: MT2, 2 h
Method in brief: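 Fluorescence-labeled H9/HIV-1 IIIB cells were washed, then mixed with MT-2 cells at 1:5 for 2 h at 37 °C, without or with peptide at graded concentrations. Fused cells were counted by fluorescence microscopy, percent inhibition of fusion was calculated, and IC50 was derived from the dose-response.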

[3] = Cytotoxicity against human MT2 cells after 4 days by XTT assay; type: cell-based
Method in brief: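 Peptide at graded concentrations was added to an equal volume of MT-2 cells (5 × 10^5/ml) and incubated 4 days at 37 °C. XTT (1 mg/ml) was added, and 4 h later soluble formazan was read at 450 nm with a 650 nm reference. CC50 was calculated from the dose-response.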

[4] = test system: Human immunodeficiency virus 1; assay: Antiviral activity against Human immunodeficiency virus type 1 SF162 pseudovirus expressing envelope glycoprotein 160 infected in human U87 cells after 48 hrs by luminometric analysis; type: functional, cell-based, U-87MG ATCC; details: Human immunodeficiency virus 1, SF162 ISOLATE, U-87 MG
Method in brief: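 U87-CCR5 cells were seeded overnight. Pseudovirus (1 ng p24/well) was preincubated with peptide at the indicated concentration for 30 min at 37 °C, then added to the cells for 48 h. Cells were washed with PBS and lysed, and luciferase activity was measured by luminometer. Each peptide was tested in triplicate; data are mean ± SD.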

| Molecule | IC50 [1] [µM] | IC50 [2] [µM] | IC50 [4] [µM] | CC50 at 96 h [3] [µM] |
| --- | --- | --- | --- | --- |
| CC(C)C[C@@H]1NC(=O)[C@H](Cc2ccccc2)NC(=O)[C@H](C(C)C)NC(=O)[C@H](Cc2ccccc2)NC(=O)[C@@H]2CCCN2C(=O)[C@H](CS)NC(=O)[C@H](CCC(=O)O)NC1=O (cyclo(CPFVFLE)) | 55.8 | 116 | – | > 200 |
| H-FVFLM-OH | > 100 | – | – | – |
| H-NKPFVFLM-OH | > 100 | – | – | – |
| H-KPFVFLM-OH | > 100 | – | – | – |
| CC(C)C[C@@H]1NC(=O)[C@H](Cc2ccccc2)NC(=O)[C@H](C(C)C)NC(=O)[C@H](Cc2ccccc2)NC(=O)[C@@H]2CCCN2C(=O)[C@H](CS)NC(=O)[C@H](CCCNC(=N)N)NC1=O (cyclo(CPFVFLR)) | 74.1 | 74 | – | > 200 |
| H-PFVFLR-OH | > 100 | > 200 | – | – |

The next lines start with results.

| IC50 [1] [µM] | IC50 [2] [µM] | IC50 [4] [µM] | Molecule | CC50 at 96 h [3] [µM] |
| --- | --- | --- | --- | --- |
| > 100 | – | – | H-PFVYLI-OH | – |
| > 100 | > 200 | – | H-PEVFLM-OH | – |
| > 100 | – | – | H-EFVFLM-OH | – |
| > 100 | > 200 | – | H-PFVFLM-OH | – |
| > 100 | > 200 | – | H-PFVFLE-OH | – |
| > 100 | > 200 | – | CSCC[C@@H]1NC(=O)[C@H](CC(C)C)NC(=O)[C@H](Cc2ccccc2)NC(=O)[C@H](C(C)C)NC(=O)[C@H](CCC(=O)O)NC(=O)[C@@H]2CCCN2C(=O)[C@H](CS)NC1=O (cyclo(CPEVFLM)) | > 200 |
| 8.96 | 67.2 | 5.95 | CSCC[C@@H]1NC(=O)[C@H](CC(C)C)NC(=O)[C@H](Cc2ccccc2)NC(=O)[C@H](C(C)C)NC(=O)[C@H](Cc2ccccc2)NC(=O)[C@@H]2CCCN2C(=O)[C@H](CS)NC1=O (cyclo(CPFVFLM)) | > 200 |
